The text below walks through data of ChEMBL document CHEMBL1152759, “Design, synthesis, and biological evaluation of novel quinoline derivatives as HIV-1 Tat-TAR interaction inhibitors” (Bioorg Med Chem, 2009).

Data set [1] in a line: Selectivity index, ratio of TC50 for human CEM cells to EC50 for SIV in human CEM cells.
A short description of data set [2]: Cytotoxicity against human CEM cells. In kind it is cell-based. The settings on record: CEM (CCRF-CEM) cells, read-out: TC50 (the source's name). The gist of the method:
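Uninfected CEM cells exposed to compound dilutions; TC50 is the concentration giving 50% inhibition of cell proliferation.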

Data set [3] concerns Simian immunodeficiency virus. Description: Antiviral activity against SIV in human CEM cells assessed as protection against virus-induced cytopathogenicity. It counts as functional, organism-based. The settings on record: CCRF-CEM. The gist of the method: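 SIV syncytium assay: CEM174 cells at 2 × 10^5 cells/ml infected with 100 TCID50 SIV per well, given dilutions of compound; 5 days at 37 °C, 5% CO2, humidified air. Giant (syncytium) cell formation scored microscopically. EC50 = concentration protecting cells from SIV cytopathogenicity by 50%.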
A general note: Damage to the host cells serves as the signal in cytopathic effect assays.

The subject of the next data set is Nucleic Acid. In words: Inhibition of HIV1 Tat-TAR RNA interaction-mediated transactivation in human 293T cells assessed as CAT gene expression at 30 uM after 24 hrs by ELISA; values are per cent of control. The note with it: Human immunodeficiency virus 1.

The term EC50 denotes the concentration that produces a half-maximal response. Consider `C[C@@H](CO)NC(=O)c1cnc2ccccc2c1Cl`, for which the Ratio in data set [1] is above 14. Moreover, in data set [2], the CC50 is above 100 µM. The EC50 in data set [3] amounted to 7 µM.
For `COC(=O)[C@H](CO)NC(=O)c1cnc2ccccc2c1Cl`, in data set [1], the Ratio is listed as above 90. In addition, the CC50 in data set [2] was above 100 µM. The level, % of control with Nucleic Acid is 59.6%. Also, the EC50 in data set [3] was 1.1 µM.
Regarding `O=C(NCCO)c1cn(Cc2ccc(F)cc2)c2ccccc2c1=O`, the Ratio in data set [1] was above 14. Also, the CC50 in data set [2] is above 100 µM. The EC50 in data set [3] turned out to be 6.9 µM.
For the molecule `COC(=O)CNC(=O)c1cnc2ccccc2c1Cl`, the Ratio in data set [1] is listed as above 18. Besides, the CC50 in data set [2] is above 100 µM. The level, % of control in the data set with Nucleic Acid came out at 79%. For the same molecule, the 50% effective concentration (EC50) in data set [3] was found to be 5.4 µM.
With `CC(C)C[C@@H](CO)NC(=O)c1cnc2ccccc2c1Cl`, the Ratio in data set [1] is on record as above 12. In addition, in data set [2], the CC50 was above 100 µM. The level, % of control with Nucleic Acid was 71.9%. For the same molecule, in data set [3], the EC50 was 7.9 µM.
For `COC(=O)[C@H](CC(C)C)NC(=O)c1cnc2ccccc2c1Cl`, the Ratio in data set [1] was 5.2. Moreover, the CC50 in data set [2] is 49.1 µM. Further, the EC50 in data set [3] was 9.4 µM.
On the same counts, the results for `COC(=O)[C@H](Cc1ccccc1)NC(=O)c1cnc2ccccc2c1Cl` are above 13, above 100 µM and 7.9 µM.
For `COC(=O)[C@H](CO)NC(=O)c1cnc2ccc(F)cc2c1Cl`, in data set [1], the Ratio was above 17. Besides, in data set [2], the CC50 was above 100 µM. The EC50 in data set [3] was 5.8 µM.
Turning to `O=C(NCCO)c1c[nH]c2ccc(Cl)cc2c1=O`, in data set [1], the Ratio is above 19. The CC50 in data set [2] is above 100 µM. In addition, the EC50 in data set [3] was determined as 5.1 µM.
Regarding `O=C(NCCO)c1cn(Cc2ccccc2)c2ccccc2c1=O`, the Ratio in data set [1] is on record as above 16. Besides, in data set [2], the CC50 was above 100 µM. For the same molecule, in the data set with Nucleic Acid, the level, % of control is 63.9%. The EC50 in data set [3] turned out to be 6 µM.
On to `O=C(NCCCO)c1cnc2ccccc2c1Cl`, for which, in data set [1], the Ratio is above 15. For the same molecule, the CC50 in data set [2] was above 100 µM. Moreover, in data set [3], the EC50 was found to be 6.6 µM.
Take `COC(=O)[C@H](CO)NC(=O)c1cnc2cc(C)ccc2c1Cl`: the Ratio in data set [1] is recorded as 13. Moreover, the CC50 in data set [2] came out at 59.6 µM. For the same molecule, the level, % of control in the data set on Nucleic Acid was 53.3%. Also, in data set [3], the EC50 came out at 4.7 µM.
Consider `COC(=O)[C@H](CO)NC(=O)c1cnc2ccc(C)cc2c1Cl`, for which, in data set [1], the Ratio is reported as above 8.6. Moreover, the CC50 in data set [2] was above 100 µM. For the same molecule, in data set [3], the EC50 turned out to be 11.6 µM.
On the same counts, the results for `O=C(NCCO)c1cn(CCO)c2ccccc2c1=O` are above 13, above 100 µM and 7.3 µM.
Turning to `COC(=O)[C@H](CSC)NC(=O)c1cnc2ccccc2c1Cl`, the Ratio in data set [1] is listed as 22. Besides, the CC50 in data set [2] amounted to 68.4 µM. For the same molecule, the EC50 in data set [3] came to 2.9 µM.
The matching figures for `O=C(NCCO)c1c[nH]c2ccc(Oc3ccccc3)cc2c1=O`: above 20, above 100 µM and 4.9 µM.
In the case of `COC(=O)[C@H](Cc1c[nH]c2ccccc12)NC(=O)c1cnc2ccccc2c1Cl`, in data set [1], the Ratio is above 19. Besides, the CC50 in data set [2] was above 100 µM. For the same molecule, the EC50 in data set [3] was 10 µM.
On to `COC(=O)[C@H](CO)NC(=O)c1cnc2ccc(Cl)cc2c1Cl`, for which the Ratio in data set [1] is given as above 8.3. Also, the CC50 in data set [2] was above 100 µM. For the same molecule, the EC50 in data set [3] was 12 µM.
For `COC(=O)[C@H](CO)NC(=O)c1cnc2c(Cl)cccc2c1Cl`, in data set [1], the Ratio was above 15. In addition, in data set [2], the CC50 is above 100 µM. The EC50 in data set [3] is 6.7 µM.
The matching figures for `COC(=O)[C@@H](NC(=O)c1cnc2ccccc2c1Cl)C(C)C`: 3.1, 17.6 µM and 5.6 µM.
`COC(=O)[C@@H](NC(=O)c1cnc2ccccc2c1Cl)[C@@H](C)O`: the Ratio in data set [1] is recorded as above 14. Besides, in data set [2], the CC50 was above 100 µM. The level, % of control with Nucleic Acid stood at 82.4%. For the same molecule, the EC50 in data set [3] came out at 7 µM.
For the molecule `CC[C@H](C)[C@H](NC(=O)c1cnc2ccccc2c1Cl)C(=O)OC`, the Ratio in data set [1] was 17. Besides, in data set [2], the CC50 amounted to 23.3 µM. Besides, the EC50 in data set [3] was 1.3 µM.
The matching figures for `COC(=O)[C@H](C)NC(=O)c1cnc2ccccc2c1Cl`: 14, 81.3 µM and 5.7 µM.
The matching figures for `COC(=O)[C@H](CO)NC(=O)c1cnc2c(C)cccc2c1Cl`: above 36, above 100 µM and 2.8 µM.
The matching figures for `O=C(NCCO)c1cnc2ccccc2c1Cl`: above 37, above 100 µM and 2.7 µM.
For `O=C(NCCO)c1c[nH]c2ccccc2c1=O`, the Ratio in data set [1] is on record as above 27. Also, the CC50 in data set [2] is above 100 µM. In addition, the EC50 in data set [3] amounted to 3.7 µM.
`COC(=O)[C@@H](NC(=O)c1cnc2cc(C)ccc2c1Cl)[C@@H](C)O`: the Ratio in data set [1] was above 14. In data set [2], the CC50 is above 100 µM. For the same molecule, in the data set with Nucleic Acid, the level, % of control was 92.7%. Moreover, the EC50 in data set [3] is 13 µM.
Regarding `O=C(N[C@H](CO)Cc1ccccc1)c1cnc2ccccc2c1Cl`, the Ratio in data set [1] is reported as above 25. The CC50 in data set [2] is above 100 µM. Besides, the EC50 in data set [3] was 4 µM.
On the same counts, the results for `CCOC(=O)[C@H](CO)NC(=O)c1cnc2ccccc2c1Cl` are above 21, above 100 µM and 4.7 µM.
With `COC(=O)C[C@H](NC(=O)c1cnc2ccccc2c1Cl)C(=O)OC`, in the data set with Nucleic Acid, the level, % of control worked out at 58.7%.
As for `Cn1cc(C(=O)NCCO)c(=O)c2ccccc21`, the Ratio in data set [1] is on record as above 11. The CC50 in data set [2] is above 100 µM. Further, the level, % of control with Nucleic Acid worked out at 44.2%. Also, the EC50 in data set [3] is 8.7 µM.
As for `COC(=O)[C@H](CO)NC(=O)c1cnc2c(F)cc(F)cc2c1Cl`, the Ratio in data set [1] is above 11. Besides, the CC50 in data set [2] was above 100 µM. For the same molecule, the EC50 in data set [3] came to 8.8 µM.
As for `COC(=O)[C@H](CO)NC(=O)c1cnc2cc(Cl)ccc2c1Cl`, in data set [1], the Ratio is listed as above 12. The CC50 in data set [2] is above 100 µM. Moreover, the EC50 in data set [3] was 8.2 µM.
